In ChEMBL document CHEMBL1152859, “The novel phosphoramidate derivatives of NSAID 3-hydroxypropylamides: synthesis, cytostatic and antiviral activity evaluations” (Eur J Med Chem, 2009):
Calls of active or inactive are those of the source. The rule behind the calls is not given here.

How the values were obtained:
L1210 = assay: Cytostatic activity against mouse L1210 cells after 48 hrs by MTT assay; type: functional, cell-based; conditions: L1210, 48 h
[1] = Cytostatic activity against human Molt4/C8 cells after 72 hrs by MTT assay; type: functional, cell-based; conditions: MOLT-4, 72 h
CCRF-CEM = assay: Cytostatic activity against human CEM cells after 72 hrs by MTT assay; type: functional, cell-based
HeLa = assay: Cytostatic activity against human HeLa cells after 72 hrs by MTT assay; type: functional, cell-based
Procedure, shortened: (§1)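 Monolayer cells were grown in DMEM with 10% FBS, 2 mM L-glutamine, penicillin and streptomycin at 37 °C under 5% CO2. They were seeded on day 0 at 1 × 10⁴ to 3 × 10⁴ cells/ml and exposed to five 10-fold dilutions (10⁻⁸ to 10⁻⁴ M) for 72 h, with a solvent control. Read-out was MTT. Quadruplicates in three experiments (WI 38: one experiment). IC50 by linear regression of percentage-of-growth.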

MIA PaCa-2 = assay: Cytostatic activity against human MIAPaCa2 cells after 72 hrs by MTT assay; type: functional, cell-based; conditions: MIA PaCa-2, 72 h; procedure, shortened: as §1
SW-620 = assay: Cytostatic activity against human SW620 cells after 72 hrs by MTT assay; type: functional, cell-based; conditions: SW-620, 72 h; procedure, shortened: as §1
MCF7 = assay: Cytostatic activity against human MCF7 cells after 72 hrs by MTT assay; type: functional, cell-based; conditions: MCF7, 72 h; procedure, shortened: as §1
NCI-H460 = assay: Cytostatic activity against human H460 cells after 72 hrs by MTT assay; type: functional, cell-based; conditions: NCI-H460, 72 h; procedure, shortened: as §1
[2] = Cytostatic activity against human WI38 cells after 72 hrs by MTT assay; type: ADME, cell-based; conditions: WI-38, 72 h; procedure, shortened: as §1
[3] = tested on: Human immunodeficiency virus 1; assay: Antiviral activity against HIV1 3B infected in human CEM cells assessed as inhibition of virus-induced cytopathicity; type: functional, organism-based; conditions: CCRF-CEM
[4] = tested on: Human immunodeficiency virus 2; assay: Antiviral activity against HIV2 ROD infected in human CEM cells assessed as inhibition of virus-induced cytopathicity; type: functional, organism-based; conditions: CCRF-CEM
Human alphaherpesvirus 1 = assay: Antiviral activity against Herpes simplex virus 1 infected in HEL cells assessed as inhibition of virus-induced cytopathicity; type: functional, organism-based
Human alphaherpesvirus 2 = assay: Antiviral activity against Herpes simplex virus 2 infected in HEL cells assessed as inhibition of virus-induced cytopathicity; type: functional, organism-based
Vaccinia virus = assay: Antiviral activity against Vaccinia virus infected in HEL cells assessed as inhibition of virus-induced cytopathicity; type: functional, organism-based; conditions: Orthopoxvirus vaccinia
Procedure, shortened: (§2)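 Cell cultures were exposed for 2 h to 100 CCID50 of virus, and residual virus was then removed. Infected cells were further incubated with medium containing varying compound concentrations for 3 days at 37 °C. Virus-induced cytopathogenicity was scored microscopically. EC50 is the concentration giving a 50% reduction of cytopathogenicity.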

Human alphaherpesvirus 3 = assay: Antiviral activity against Varicella-Zoster virus infected in HEL cells assessed as inhibition of virus-induced cytopathicity; type: functional, organism-based
Cytomegalovirus = assay: Antiviral activity against Cytomegalovirus infected in HEL cells assessed as inhibition of virus-induced cytopathicity; type: functional, organism-based
Procedure, shortened: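 Confluent HEL fibroblasts were infected with CMV strains Davis and AD-169 at 100 PFU per well for 2 h, then virus was removed. Graded concentrations were added in duplicate and cultures kept 7 days at 37 °C. Cytopathogenicity was scored microscopically after ethanol fixation and Giemsa staining. EC50 is the 50% reduction.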

[5] = tested on: Vesicular stomatitis virus; assay: Antiviral activity against Vesicular stomatitis virus infected in HEL cells assessed as inhibition of virus-induced cytopathicity; type: functional, organism-based; procedure, shortened: as §2
Human respirovirus 3 = assay: Antiviral activity against Parainfluenza-3 virus infected in african green monkey Vero cells assessed as inhibition of virus-induced cytopathicity; type: functional, organism-based
Procedure, shortened: (§3)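 Cells were infected with 100 CCID50 of virus for 2 h, then residual virus was removed. Medium with graded compound concentrations was added and cultures were kept 3 days at 37 °C. Cytopathogenicity was scored microscopically. EC50 is the concentration reducing virus-induced cytopathogenicity by 50%.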

[6] = tested on: Mammalian orthoreovirus 1; assay: Antiviral activity against Reovirus 1 infected in african green monkey Vero cells assessed as inhibition of virus-induced cytopathicity; type: functional, organism-based; procedure, shortened: as §3
Sindbis virus = assay: Antiviral activity against Sindbis virus infected in african green monkey Vero cells assessed as inhibition of virus-induced cytopathicity; type: functional, organism-based; procedure, shortened: as §3
Coxsackievirus B4 [7] = assay: Antiviral activity against Coxsackievirus B4 infected in african green monkey Vero cells assessed as inhibition of virus-induced cytopathicity; type: functional, organism-based; procedure, shortened: as §3
Punta Toro virus = assay: Antiviral activity against Punta Toro virus infected in african green monkey Vero cells assessed as inhibition of virus-induced cytopathicity; type: functional, organism-based; procedure, shortened: as §3
[8] = tested on: Respiratory syncytial virus; assay: Antiviral activity against Respiratory syncytial virus infected in human HeLa cells assessed as inhibition of virus-induced cytopathicity; type: functional, organism-based; procedure, shortened: as §3
[9] = tested on: Vesicular stomatitis virus; assay: Antiviral activity against Vesicular stomatitis virus infected in human HeLa cells assessed as inhibition of virus-induced cytopathicity; type: functional, organism-based; procedure, shortened: as §2
Coxsackievirus B4 [10] = assay: Antiviral activity against Coxsackievirus B4 infected in human HeLa cells assessed as inhibition of virus-induced cytopathicity; type: functional, organism-based; procedure, shortened: as §3

SMILES: COC(=O)[C@H](C)NP(=O)(OCCCNC(=O)C(C)c1ccc(CC(C)C)cc1)Oc1ccc(Cl)cc1 (stereo not given in full)
- IC50 (L1210): 64 µM
- IC50 [1]: 48 µM
- IC50 (CCRF-CEM): 90 µM
- IC50 (HeLa): 15 µM
- IC50 (MIA PaCa-2): 13 µM
- IC50 (SW-620): 21 µM
- IC50 (MCF7): 14 µM
- IC50 (NCI-H460): 19 µM
- IC50 [2]: 21 µM
- Activity [3]: inactive
- Activity [4]: inactive
- Activity (Human alphaherpesvirus 1): inactive
- Activity (Human alphaherpesvirus 2): inactive
- Activity (Vaccinia virus): inactive
- Activity (Human alphaherpesvirus 3): inactive
- Activity (Cytomegalovirus): inactive
- Activity [5]: inactive
- Activity (Human respirovirus 3): inactive
- Activity [6]: inactive
- Activity (Sindbis virus): inactive
- Activity (Coxsackievirus B4 [7]): inactive
- Activity (Punta Toro virus): inactive
- Activity [8]: inactive
- Activity [9]: inactive
- Activity (Coxsackievirus B4 [10]): inactive
